In brackets after ≈: the same amount, converted by molar mass. Activity calls are given as the source filed them. No cut-off for these calls is given here.
How the values were obtained:
[1] = Kinetic solubility of compound in PBS buffer at pH 7 incubated for 15 mins by HPLC-UV analysis
[2] = Metabolic stability in mouse liver microsomes assessed as residual ratio measured after 30 mins in presence of NADPH by LC-MS/MS analysis relative to absence of NADPH; assay type: ADME, Microsome; conditions: read-out: Stabilty
Outline: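 Incubation with mouse liver microsomes (0.5 mg/mL), 30 min at 37 °C, in 0.1 M potassium phosphate pH 7.4, 0.1 mM EDTA, 6 mM MgCl2 and an NADPH-generating system (β-NADP+, glucose-6-phosphate, G6P dehydrogenase). Quenched with acetonitrile/methanol (7:3) containing propranolol internal standard, then LC-MS/MS. Residual ratio with NADPH taken relative to without NADPH.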

[3] = Toxicity in BALB/c mouse assessed as effect on body weight at 100 mg/kg, po administered for 14 days; assay type: organism-based; conditions: in vivo, 336 h, time 14 day
Outline: (§1)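 Female BALB/cAJcl mice (n = 3 or 5/group) dosed orally once daily for 14 days at 100 mg/kg; controls untreated. Body weight tracked. At necropsy after dosing, eyes fixed in 3% glutaraldehyde/2.5% formalin, paraffin-embedded, sectioned, stained with hematoxylin-eosin, and the retina examined histopathologically.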

[4] = target: Hepatocyte growth factor receptor (Homo sapiens) (UniProt P08581); experiment: Inhibition of c-Met (unknown origin)
Chain of Hepatocyte growth factor receptor (Homo sapiens) (P08581 whole entry): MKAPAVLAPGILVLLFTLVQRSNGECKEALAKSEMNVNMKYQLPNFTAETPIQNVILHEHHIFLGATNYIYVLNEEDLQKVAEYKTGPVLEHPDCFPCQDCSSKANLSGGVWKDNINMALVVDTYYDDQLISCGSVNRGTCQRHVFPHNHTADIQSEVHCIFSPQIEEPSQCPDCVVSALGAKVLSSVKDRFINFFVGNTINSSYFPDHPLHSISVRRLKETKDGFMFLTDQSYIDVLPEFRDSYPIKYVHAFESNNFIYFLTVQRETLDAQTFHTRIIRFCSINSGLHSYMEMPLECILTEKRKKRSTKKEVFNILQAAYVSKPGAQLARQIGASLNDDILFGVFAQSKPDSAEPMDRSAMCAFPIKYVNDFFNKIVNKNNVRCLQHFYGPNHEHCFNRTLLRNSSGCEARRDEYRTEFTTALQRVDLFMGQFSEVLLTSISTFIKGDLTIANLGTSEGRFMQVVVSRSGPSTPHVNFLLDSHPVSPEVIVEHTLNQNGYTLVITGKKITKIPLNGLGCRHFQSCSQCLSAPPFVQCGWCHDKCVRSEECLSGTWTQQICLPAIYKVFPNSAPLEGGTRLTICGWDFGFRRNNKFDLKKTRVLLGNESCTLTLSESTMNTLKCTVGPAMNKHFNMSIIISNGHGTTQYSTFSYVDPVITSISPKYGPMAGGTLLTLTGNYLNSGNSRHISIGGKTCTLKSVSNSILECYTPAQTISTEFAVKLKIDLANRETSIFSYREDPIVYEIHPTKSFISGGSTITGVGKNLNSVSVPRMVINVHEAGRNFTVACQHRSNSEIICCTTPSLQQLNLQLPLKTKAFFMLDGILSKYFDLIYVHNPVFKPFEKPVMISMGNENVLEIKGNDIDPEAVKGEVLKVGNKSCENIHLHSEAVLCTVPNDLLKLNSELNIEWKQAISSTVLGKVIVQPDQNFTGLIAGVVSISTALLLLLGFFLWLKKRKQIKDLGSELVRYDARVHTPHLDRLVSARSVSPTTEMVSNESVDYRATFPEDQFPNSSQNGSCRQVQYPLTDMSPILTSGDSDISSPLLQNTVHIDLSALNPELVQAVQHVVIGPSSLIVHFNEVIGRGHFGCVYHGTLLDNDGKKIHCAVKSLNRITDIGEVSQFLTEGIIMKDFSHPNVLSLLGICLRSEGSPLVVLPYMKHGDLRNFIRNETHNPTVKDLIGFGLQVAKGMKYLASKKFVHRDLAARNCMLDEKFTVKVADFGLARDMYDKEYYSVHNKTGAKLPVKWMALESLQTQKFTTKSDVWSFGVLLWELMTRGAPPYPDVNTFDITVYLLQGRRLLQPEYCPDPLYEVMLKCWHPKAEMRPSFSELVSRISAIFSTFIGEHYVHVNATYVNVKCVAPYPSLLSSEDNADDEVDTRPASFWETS

[5] = Toxicity in BALB/c mouse assessed as induction of necrosis in photoreceptor cells at 100 mg/kg, po administered for 14 days hematoxylin and eosin staining based assay; assay type: organism-based; conditions: in vivo, 336 h, time 14 day; outline: as §1
[6] = target: Tyrosine-protein kinase Lck (Homo sapiens) (UniProt P06239); experiment: Inhibition of LCK (unknown origin)
Chain of Tyrosine-protein kinase Lck (Homo sapiens) (P06239 2-509 limits assumed): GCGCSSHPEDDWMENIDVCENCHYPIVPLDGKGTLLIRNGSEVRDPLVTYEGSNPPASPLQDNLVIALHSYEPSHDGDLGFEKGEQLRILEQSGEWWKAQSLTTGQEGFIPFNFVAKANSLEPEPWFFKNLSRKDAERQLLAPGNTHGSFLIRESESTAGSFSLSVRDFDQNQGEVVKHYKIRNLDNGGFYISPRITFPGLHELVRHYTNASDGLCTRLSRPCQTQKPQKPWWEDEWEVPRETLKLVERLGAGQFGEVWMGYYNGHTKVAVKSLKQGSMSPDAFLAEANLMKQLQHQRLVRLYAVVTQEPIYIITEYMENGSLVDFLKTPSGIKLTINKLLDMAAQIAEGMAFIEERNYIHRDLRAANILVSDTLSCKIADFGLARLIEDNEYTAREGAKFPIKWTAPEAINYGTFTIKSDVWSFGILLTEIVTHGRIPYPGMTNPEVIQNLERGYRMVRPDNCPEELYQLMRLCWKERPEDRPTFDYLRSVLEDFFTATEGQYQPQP

[7] = target: T1, Tyrosine-protein kinase receptor TYRO3 (Homo sapiens) (UniProt Q06418); experiment: Inhibition of Tyro3 (unknown origin)
T1 sequence (whole entry): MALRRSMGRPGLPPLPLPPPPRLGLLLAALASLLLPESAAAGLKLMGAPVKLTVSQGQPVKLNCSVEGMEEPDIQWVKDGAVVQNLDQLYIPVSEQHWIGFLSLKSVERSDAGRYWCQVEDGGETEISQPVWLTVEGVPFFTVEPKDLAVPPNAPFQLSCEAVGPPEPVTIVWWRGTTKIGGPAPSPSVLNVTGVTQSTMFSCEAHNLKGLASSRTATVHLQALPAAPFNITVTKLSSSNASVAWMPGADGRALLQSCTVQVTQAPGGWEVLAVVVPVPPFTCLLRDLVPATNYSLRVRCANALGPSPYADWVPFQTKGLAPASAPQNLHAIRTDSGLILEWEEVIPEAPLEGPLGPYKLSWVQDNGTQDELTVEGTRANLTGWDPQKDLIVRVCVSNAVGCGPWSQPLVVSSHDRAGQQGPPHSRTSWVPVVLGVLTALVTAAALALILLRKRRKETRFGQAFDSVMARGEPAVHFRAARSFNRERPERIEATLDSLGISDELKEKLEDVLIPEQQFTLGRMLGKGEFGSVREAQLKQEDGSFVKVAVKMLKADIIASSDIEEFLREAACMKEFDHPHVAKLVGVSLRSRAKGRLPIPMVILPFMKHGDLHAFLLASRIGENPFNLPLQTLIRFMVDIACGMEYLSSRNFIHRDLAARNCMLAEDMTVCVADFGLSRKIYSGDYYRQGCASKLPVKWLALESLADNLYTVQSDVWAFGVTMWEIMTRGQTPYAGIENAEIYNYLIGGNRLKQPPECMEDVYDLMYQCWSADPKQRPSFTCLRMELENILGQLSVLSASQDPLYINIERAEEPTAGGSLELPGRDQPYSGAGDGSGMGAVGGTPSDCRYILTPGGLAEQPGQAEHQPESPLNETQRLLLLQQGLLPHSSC

[8] = AUC (0 to 24 hrs) in CAnN.Cg-Foxnlnu/Cr1Crlj mouse at 30 mg/kg, po measured upto 24 hrs by LC-MS/MS analysis; assay type: ADME, organism-based; parameters: route oral, dose 30 mg/kg, time <=24; conditions: in vivo
Outline: (§2)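 Single oral dose in DMSO/Tween80/5% glucose (7:13:80, v/v/v) to female mice. Blood taken from retinal vein at 0.5, 1, 2, 8 and 24 h and spun to plasma. Plasma precipitated with 20 volumes acetonitrile/methanol (7:3) containing propranolol and niflumic acid internal standards, then analysed by LC-MS/MS. Cmax, tmax and AUC(0-24h) derived from mean plasma concentration.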

[9] = Tmax in CAnN.Cg-Foxnlnu/Cr1Crlj mouse at 10 mg/kg, po measured upto 24 hrs by LC-MS/MS analysis; assay type: ADME, organism-based; conditions: in vivo; outline: as §2
[10] = AUC (0 to 24 hrs) in CAnN.Cg-Foxnlnu/Cr1Crlj mouse at 10 mg/kg, po measured upto 24 hrs by LC-MS/MS analysis; assay type: ADME, organism-based; parameters: route oral, dose 10 mg/kg, time <=24; conditions: in vivo; outline: as §2
[11] = Toxicity in C3H mouse xenografted with mouse BaF3 cells assessed as effect on body weight at 1 to 10 mg/kg, po administered for 4 days and measured on day 4; conditions: in vivo, 96 h
[12] = Cmax in CAnN.Cg-Foxnlnu/Cr1Crlj mouse at 10 mg/kg, po measured upto 24 hrs by LC-MS/MS analysis; assay type: ADME, organism-based; parameters: route oral, dose 10 mg/kg, time <=24; conditions: in vivo; outline: as §2
[13] = Cmax in CAnN.Cg-Foxnlnu/Cr1Crlj mouse at 30 mg/kg, po measured upto 24 hrs by LC-MS/MS analysis; assay type: ADME, organism-based; parameters: route oral, dose 30 mg/kg, time <=24; conditions: in vivo; outline: as §2
[14] = Tmax in CAnN.Cg-Foxnlnu/Cr1Crlj mouse at 100 mg/kg, po measured upto 24 hrs by LC-MS/MS analysis; assay type: ADME, organism-based; conditions: in vivo; outline: as §2
[15] = Tmax in CAnN.Cg-Foxnlnu/Cr1Crlj mouse at 30 mg/kg, po measured upto 24 hrs by LC-MS/MS analysis; assay type: ADME, organism-based; conditions: in vivo; outline: as §2
[16] = AUC (0 to 24 hrs) in CAnN.Cg-Foxnlnu/Cr1Crlj mouse at 100 mg/kg, po measured upto 24 hrs by LC-MS/MS analysis; assay type: ADME, organism-based; parameters: route oral, dose 100 mg/kg, time <=24; conditions: in vivo; outline: as §2
[17] = Cmax in CAnN.Cg-Foxnlnu/Cr1Crlj mouse at 100 mg/kg, po measured upto 24 hrs by LC-MS/MS analysis; assay type: ADME, organism-based; parameters: route oral, dose 100 mg/kg, time <=24; conditions: in vivo; outline: as §2
BaF3 = experiment: Antitumor activity against mouse BaF3 cells expressing Axl xenografted in C3H mouse assessed as reduction in tumor growth at 1 to 10 mg/kg, po administered for 4 days and measured on day 4; conditions: dose 1-10 mg/kg, time 4.0 day

Row | Compound | solubility kinetic at 0.25 h [1] | remaining at 0.5 h [2] | other results
1 | CN1CCN(C2CCN(C(=O)Nc3cc(Oc4ccc(NC(=O)c5cn(C6CC6)c(=O)n(-c6ccc(F)cc6)c5=O)cc4)ncn3)CC2)CC1 | 89 µM (≈ 60.9 µg/mL) | 87% | 
2 | CN1CCC(CC(=O)Nc2cc(Oc3ccc(NC(=O)c4cc5c(n(-c6ccccc6)c4=O)CCCC5=O)cc3)ccn2)CC1 | 77 µM (≈ 46.6 µg/mL) | 77% | 
3 | CC(C)n1cc(C(=O)Nc2ccc(Oc3cc(NC(=O)N4CC(O)C4)ncn3)cc2)c(=O)n(-c2ccc(F)cc2)c1=O | 83 µM (≈ 47.8 µg/mL) | 92% | 
4 | CN1CCC(CC(=O)Nc2cc(Oc3ccc(NC(=O)c4cn(C5CC5)c(=O)n(-c5ccc(F)cc5)c4=O)cc3F)ccn2)CC1 | 82 µM (≈ 51.7 µg/mL) | 78% | 
5 | CC(C)n1cc(C(=O)Nc2ccc(Oc3ccnc(NC(=O)CN(C)C)c3)cc2)c(=O)n(-c2ccc(F)cc2)c1=O | 32 µM (≈ 17.9 µg/mL) | 19% | 
6 | CC(C)n1cc(C(=O)Nc2cc(F)c(Oc3ccnc(NC(=O)N4CCC(N5CCN(C)CC5)CC4)c3)cc2F)c(=O)n(-c2ccc(F)cc2)c1=O | 76 µM (≈ 54.8 µg/mL) | 86% | Activity [3]: Non-Toxic; inhibition [4]: Active; Activity [5]: Toxic; inhibition [6]: Active; inhibition [7]: Active
7 | CC(C)n1cc(C(=O)Nc2ccc(Oc3cc(NC(=O)C4CC4)ncn3)cc2)c(=O)n(-c2ccc(F)cc2)c1=O | 6 µM (≈ 3.27 µg/mL) | 83% | 
8 | CC(C)n1cc(C(=O)Nc2ccc(Oc3cc(NC(=O)N4CCC(N5CCN(C)CC5)CC4)ncn3)cc2)c(=O)n(-c2ccc(F)cc2)c1=O | 89 µM (≈ 61 µg/mL) | 88% | AUC(0-t) [8]: 18100 ng·h/mL; Activity [3]: Non-Toxic; inhibition [4]: inactive; Activity [5]: Non-Toxic; Tmax [9]: 2 h; AUC(0-t) [10]: 7290 ng·h/mL; Activity [11]: Non-Toxic; Cmax [12]: 1580 ng/mL; Cmax [13]: 3790 ng/mL; inhibition [6]: inactive; inhibition [7]: inactive; Tmax [14]: 2 h; Tmax [15]: 2 h; AUC(0-t) [16]: 72700 ng·h/mL; Cmax [17]: 13500 ng/mL; TGI (BaF3): Active
9 | CN1CCN(C2CCN(C(=O)Nc3cc(Oc4ccc(NC(=O)c5cn(C6CCCC6)c(=O)n(-c6ccc(F)cc6)c5=O)cc4)ncn3)CC2)CC1 | 80 µM (≈ 56.9 µg/mL) | 82% | 
10 | CC(C)n1cc(C(=O)Nc2ccc(Oc3cc(NC(=O)N4CC(N5CCCC5)C4)ncn3)cc2)c(=O)n(-c2ccc(F)cc2)c1=O | 80 µM (≈ 50.3 µg/mL) | 1.3% | 
11 | CC(C)n1cc(C(=O)Nc2ccc(Oc3cc(NC(=O)N4CCCC4)ncn3)cc2)c(=O)n(-c2ccc(F)cc2)c1=O | 1 µM (≈ 0.574 µg/mL) | 59% | 
12 | CC(C)n1cc(C(=O)Nc2ccc(Oc3ccnc(NC(=O)CC4CCN(C)CC4)c3)cc2)c(=O)n(-c2ccc(F)cc2)c1=O | 80 µM (≈ 49.2 µg/mL) | 81% | 
13 | CN1CCN(C2CCN(C(=O)Nc3cc(Oc4ccc(NC(=O)c5cn(C)c(=O)n(-c6ccc(F)cc6)c5=O)cc4)ncn3)CC2)CC1 | 90 µM (≈ 59.2 µg/mL) | 99% | 
14 | CN1CCN(C2CCN(C(=O)Nc3cc(Oc4cc(F)c(NC(=O)c5cc6c(n(-c7ccccc7)c5=O)CCCC6=O)cc4F)ccn3)CC2)CC1 | 43 µM (≈ 30.6 µg/mL) | 78% | 
15 | CC(C)n1cc(C(=O)Nc2ccc(Oc3cc(NC(=O)N4CC(N(C)C)C4)ncn3)cc2)c(=O)n(-c2ccc(F)cc2)c1=O |  | 0.3% | 
16 | CN1CCC(CC(=O)Nc2cc(Oc3ccc(NC(=O)c4cc5c(n(-c6ccccc6)c4=O)CCCC5=O)cc3F)ccn2)CC1 | 75 µM (≈ 46.8 µg/mL) | 71% | 
17 | CN1CCC(CC(=O)Nc2cc(Oc3ccc(NC(=O)c4cn(C5CCCC5)c(=O)n(-c5ccc(F)cc5)c4=O)cc3F)ccn2)CC1 | 70 µM (≈ 46.1 µg/mL) | 63% | 
18 | CC(C)n1cc(C(=O)Nc2ccc(Oc3cc(NC(=O)N4CCC4)ncn3)cc2)c(=O)n(-c2ccc(F)cc2)c1=O | 36 µM (≈ 20.1 µg/mL) | 79% | 
19 | CN1CCC(CC(=O)Nc2cc(Oc3ccc(NC(=O)c4cc5c(n(-c6ccccc6)c4=O)CCCC5=O)c(F)c3)ccn2)CC1 | 73 µM (≈ 45.5 µg/mL) | 75% | 
20 | CC(C)n1cc(C(=O)Nc2ccc(Oc3ccnc(NC(=O)CC4CCN(C)CC4)c3)cc2F)c(=O)n(-c2ccc(F)cc2)c1=O | 78 µM (≈ 49.3 µg/mL) | 76% | 
21 | CN1CCC(CC(=O)Nc2cc(Oc3cc(F)c(NC(=O)c4cc5c(n(-c6ccccc6)c4=O)CCCC5=O)cc3F)ccn2)CC1 | 50 µM (≈ 32.1 µg/mL) | 72% | 
